The source made the active and inactive calls. The calls are words filed in the database; no cut-off is given here.
How the values were obtained:
Histamine H3 receptor [1] = biological target: T1, Histamine H3 receptor (Homo sapiens, UniProt Q9Y5N1); experiment: Displacement of [3H]N-alpha-methyl-histamine from human histamine H3 receptor expressed in human HEK293-EBNA cells; type: cell-based
Histamine H3 receptor [2] = biological target: T1, Histamine H3 receptor; experiment: Antagonist activity at human histamine H3 receptor expressed in human HEK293-EBNA cells assessed as inhibition of histamine-induced response at 100 uM by luciferase reporter gene assay; type: functional, cell-based
Histamine H3 receptor [3] = biological target: T1, Histamine H3 receptor; experiment: Agonist activity at human histamine H3 receptor expressed in human HEK293-EBNA cells by luciferase reporter gene assay; type: functional, cell-based
Procedure, shortened: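 Human H3 receptor expressed individually in 293-EBNA cells; compounds tested for agonism at 10^-5 M in a luciferase reporter gene assay.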

T1 sequence (Q9Y5N1 whole entry): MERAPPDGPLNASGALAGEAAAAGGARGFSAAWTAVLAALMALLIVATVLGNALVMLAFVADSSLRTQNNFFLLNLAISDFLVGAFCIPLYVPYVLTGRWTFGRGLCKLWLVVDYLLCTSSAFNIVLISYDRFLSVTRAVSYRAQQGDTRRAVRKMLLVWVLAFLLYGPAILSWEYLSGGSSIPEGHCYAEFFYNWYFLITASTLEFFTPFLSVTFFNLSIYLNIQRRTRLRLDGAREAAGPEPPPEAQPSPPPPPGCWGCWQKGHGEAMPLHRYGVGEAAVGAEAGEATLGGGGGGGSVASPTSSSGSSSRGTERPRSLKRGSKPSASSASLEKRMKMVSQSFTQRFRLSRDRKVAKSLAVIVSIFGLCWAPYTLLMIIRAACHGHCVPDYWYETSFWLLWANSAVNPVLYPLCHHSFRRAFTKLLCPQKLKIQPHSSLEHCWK

Ki (Histamine H3 receptor [1]) [nM] | inhibition (Histamine H3 receptor [2]) [%] | Activity (Histamine H3 receptor [3]) | SMILES
63 | – | – | CC[C@H](CNCc1ccc(Cl)cc1)[C@H]1C[C@@H]1c1cnc[nH]1
129 | – | – | CC[C@H](CNCc1ccc(Cl)cc1)[C@@H]1C[C@H]1c1cnc[nH]1
19.8 | 95 | inactive | CC[C@@H](CNCc1ccc(Cl)cc1)[C@@H]1C[C@H]1c1c[nH]cn1
– | 73 | inactive | CC[C@H](CNCc1ccc(Cl)cc1)[C@@H]1C[C@H]1c1c[nH]cn1
6.7 | 88 | inactive | CC[C@@H](CNCc1ccc(Cl)cc1)[C@H]1C[C@@H]1c1c[nH]cn1
– | 96 | inactive | CC[C@H](CNCc1ccc(Cl)cc1)[C@H]1C[C@@H]1c1c[nH]cn1

SMILES | Ki (Histamine H3 receptor [1]) [nM] | inhibition (Histamine H3 receptor [2]) [%] | Activity (Histamine H3 receptor [3])
Clc1ccc(CNCC[C@@H]2C[C@H]2c2c[nH]cn2)cc1 | 8.4 | 100 | –
Clc1ccc(CNCC[C@H]2C[C@@H]2c2c[nH]cn2)cc1 | 3.6 | 100 | –

From ChEMBL document CHEMBL1157786, “Investigation of the bioactive conformation of histamine H3 receptor antagonists by the cyclopropylic strain-based conformational restriction strategy” (J Med Chem, 2010)
